In ChEMBL document CHEMBL1145796, “Neuromuscular blocking activity and therapeutic potential of mixed-tetrahydroisoquinolinium halofumarates and halosuccinates in rhesus monkeys” (2003):

What was measured:
Type in all cases: functional, Cercopithecidae
[1] = Selectivity index is changes in heart rate(cv dose) to the suppression of twitch response (ED95) in male Rhesus monkey
How it was run: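 Same anesthetized male rhesus preparation, with blood pressure, heart rate and EKG recorded alongside twitch during sequential iv doses up to 6.4 mg/kg. Cardiovascular threshold dose is the dose giving ≥10% change in heart rate or mean arterial pressure. Index = mean threshold dose / mean ED95 (extensor digitorum).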

[2] = Time from injection to peak inhibition of twitch response at the ED95 dose in male Rhesus monkey.
How it was run: (§1)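 Anesthetized, ventilated male rhesus monkeys received sequential iv bolus doses with extensor digitorum twitch recorded. Onset is injection to peak twitch inhibition. Duration is injection to 95% twitch recovery. Values at the ED95 were read from plots of onset or duration vs dose. Means ± SE across animals.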

[3] = Time from injection to 95% recovery of the twitch response at the ED95 dose in male Rhesus monkey.; how it was run: as §1
[4] = Dose required for 95% suppression of the twitch response at the extensor digitorum in male Rhesus monkey.; settings: Cercopithecidae; read-out: ED95
How it was run: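 Adult male rhesus monkeys (8–15 kg) under ketamine (5 mg/kg i.m.) and pentobarbital (2–5 mg/kg iv) induction, then N2O 60%/O2 40%/halothane 0.5–1%, ventilated, core temperature 37–38 °C. Twitch of extensor digitorum was recorded after ≥20 min stable baseline. Sequential iv bolus doses from 0.03 to 6.4 mg/kg. Per-animal ED95 came from log-probability regression of dose vs % block. Other lines give the single dose tested with its % block.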

Compound `COc1cc2c(cc1OC)[C@H](c1cc(OC)c(OC)c(OC)c1)[N@@+](C)(CCCOC(=O)CCCCCCC(=O)OCCC[N@+]1(C)CCc3cc(OC)c(OC)cc3[C@H]1Cc1cc(OC)c(OC)c(OC)c1)CC2.[Cl-].[Cl-]` has a Selectivity index [1] of 12, an Onset [2] of 117 s and a Duration [3] of 10.9 min. The ED95 [4] was 0.067 mg/kg.
Work on `COc1cc2c(cc1OC)[C@H](c1cc(OC)c(OC)c(OC)c1)[N@@+](C)(CCCOC(=O)/C=C(\F)C(=O)OCCC[N@+]1(C)CCc3cc(OC)c(OC)c(OC)c3[C@H]1Cc1cc(OC)c(OC)c(OC)c1)CC2.[Cl-].[Cl-]` yielded a Selectivity index [1] of 21, an Onset [2] of 85 s and a Duration [3] of 10 min. The ED95 [4] was 0.077 mg/kg.
For `COc1cc2c(cc1OC)C(Cc1cc(OC)c(OC)c(OC)c1)[N@+](C)(CCCOC(=O)/C(Cl)=C/C(=O)OCCC[N@+]1(C)CCc3cc(OC)c(OC)cc3[C@H]1Cc1cc(OC)c(OC)c(OC)c1)CC2.[Cl-].[Cl-]` (stereo partly drawn), the Selectivity index [1] was 20, the Onset [2] was 96 s and the Duration [3] was 7.1 min. For the same compound, the ED95 [4] was 0.079 mg/kg.
Work on `COc1cc(CC2c3cc4c(cc3CC[N@@+]2(C)CCCOC(=O)/C(Cl)=C/C(=O)OCCC[N@+]2(C)CCc3cc5c(cc3[C@H]2Cc2cc(OC)c(OC)c(OC)c2)OCO5)OCO4)cc(OC)c1OC.[Cl-].[Cl-]` (stereo partly drawn) yielded a Selectivity index [1] of 1.3, an Onset [2] of 27 s and a Duration [3] of 2.4 min. It also gave an ED95 [4] of 0.62 mg/kg.
For `COc1cc2c(cc1OC)C(c1cc(OC)c(OC)c(OC)c1)[N@+](C)(CCCOC(=O)/C(Cl)=C/C(=O)OCCC[N@+]1(C)CCc3cc(OC)c(OC)cc3[C@H]1c1cc(OC)c(OC)c(OC)c1)CC2.[Cl-].[Cl-]` (stereo partly drawn), the Selectivity index [1] was 3.6, the Onset [2] was 46 s and the Duration [3] was 5.1 min. The ED95 [4] was 1.79 mg/kg.
Compound `COc1cc2c(cc1OC)[C@@H](c1cc(OC)c(OC)c(OC)c1)[N@+](C)(CCCOC(=O)/C=C(\Cl)C(=O)OCCC[N@+]1(C)CCc3cc(OC)c(OC)c(OC)c3[C@H]1Cc1cc(OC)c(OC)c(OC)c1)CC2` has a Selectivity index [1] of 24, an Onset [2] of 57 s and a Duration [3] of 10 min. For the same compound, the ED95 [4] was 0.067 mg/kg.
In the case of `COc1cc2c(cc1OC)[C@H](c1cc(OC)c(OC)c(OC)c1)[N@@+](C)(CCCOC(=O)CC(F)(F)C(=O)OCCC[N@+]1(C)CCc3cc(OC)c(OC)c(OC)c3[C@H]1Cc1cc(OC)c(OC)c(OC)c1)CC2.[Cl-].[Cl-]`, the Selectivity index [1] is reported as 60, the Onset [2] is reported as 217 s and the Duration [3] is reported as 14 min. For the same compound, the ED95 [4] was 0.04 mg/kg.
In the case of `COc1cc2c(cc1OC)[C@H](c1cc(OC)c(OC)c(OC)c1)[N@@+](C)(CCCOC(=O)/C=C(\F)C(=O)OCCC[N@+]1(C)CCc3cc(OC)c(OC)cc3[C@H]1Cc1cc(OC)c(OC)c(OC)c1)CC2.[Cl-].[Cl-]`, the Selectivity index [1] is reported as 37, the Onset [2] is reported as 66 s and the Duration [3] is reported as 4.4 min. For the same compound, the ED95 [4] was 0.137 mg/kg.
With `COc1cc2c(cc1OC)[C@@H](Cc1cc(OC)c(OC)c(OC)c1)[N@+](C)(CCCOC(=O)/C(Cl)=C/C(=O)OCCC[N@+]13CCc4cc(OC)c(OC)cc4[C@H]1c1cc(OC)c(OC)cc1CC3)CC2.[Cl-].[Cl-]` the Selectivity index [1] was 5, the Onset [2] was 94 s and the Duration [3] was 5.2 min. For the same compound, the ED95 [4] was 0.078 mg/kg.
For `COc1cc2c(cc1OC)[C@@H](c1cc(OC)c(OC)c(OC)c1)[N@+](C)(CCCOC(=O)/C=C(\Cl)C(=O)OCCC[N@+]1(C)CCc3cc(OC)c(OC)c(OC)c3[C@H]1Cc1cc(OC)c(OC)c(OC)c1)CC2.[Cl-].[Cl-]`, the Selectivity index [1] was 15, the Onset [2] was 113 s and the Duration [3] was 9.9 min. For the same compound, the ED95 [4] was 0.053 mg/kg.
Compound `COc1ccc([C@H]2c3cc(OC)c(OC)cc3CC[N@+]2(C)CCCOC(=O)/C=C(\Cl)C(=O)OCCC[N@+]2(C)CCc3cc(OC)c(OC)cc3[C@H]2Cc2cc(OC)c(OC)c(OC)c2)cc1.[Cl-].[Cl-]` has a Selectivity index [1] of 6, an Onset [2] of 69 s and a Duration [3] of 7.4 min. The ED95 [4] was 0.136 mg/kg.
`COc1cc2c(cc1OC)[C@H](c1ccc(F)c(F)c1)[N@@+](C)(CCCOC(=O)/C=C(\Cl)C(=O)OCCC[N@+]1(C)CCc3cc(OC)c(OC)cc3[C@H]1Cc1cc(OC)c(OC)c(OC)c1)CC2.[Cl-].[Cl-]` showed a Selectivity index [1] of 18, an Onset [2] of 72 s and a Duration [3] of 4.7 min. For the same compound, the ED95 [4] was 0.09 mg/kg.
